Several values for one entry are separate records, joined by “and”; a condition that tells them apart may be missing. Equal values may be shown once.
Key:
Format in all cases: in vivo
[1] = system: female Swiss albino mice; assay: Tail Suspension Test; settings: percentage decrease in duration of immobility compared to disease control
How it was run: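 Female Swiss albino mice (20–23 g) received standard or test compound 30 min before testing. Each mouse was hung by the tail from a hook in a three-sided chamber, 50 cm above the surface. Total immobility was recorded over a 10-min session and reported as mean ± SEM.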

[2] = system: female Swiss albino mice; assay: Acute oral toxicity study; settings: individual mice; for Body weight Day 0: pre-administration fasting weight
How it was run: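 Female Swiss albino mice (20–23 g) kept at 22 ± 3 °C, 50–65% humidity, 12 h light/dark. OECD 423 stepwise design, three mice per step: 300 mg/kg, then 2000 mg/kg. Test compound was given in distilled water by oral intubation needle. Feed was withheld 3–4 h before and 2 h after dosing. Fasting weight was taken pre-dose, then on days 7 and 14.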

[3] = system: female Swiss albino mice; assay: Forced Swim Test; settings: percentage decrease in duration of immobility compared to disease control
How it was run: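 Female Swiss albino mice (20–23 g) were dosed 30 min before testing: saline 10 mL/kg (control), fluoxetine 10 mg/kg (standard), or test compound 100 mg/kg. Two 10-min swim sessions ran 24 h apart (pre-test, then test). Water was at 23 ± 1 °C, deep enough that hind legs could not touch bottom, and changed after each trial. Immobility duration reported as mean ± SEM.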

## Cc1nn(-c2ccccc2)c(N2CCCCC2)c1/C=C/C(=O)c1ccc(-n2c3ccccc3c3ccccc32)cc1 [13a, (E)-1-(4-(9H-Carbazol-9-yl)phenyl)-3-(3-methyl-1-phenyl-5-(piperidin-1-yl)-1H-pyrazol-4-yl)prop-2-en-1-one]
[1]
  DID (%) Tail suspension test: 5.74%
[2]; Step I 300 mg kg^−1 oral
  Body weight Day 7: 28 g and 26.5 g and 29 g
  Body weight Day 14: 32 g and 33 g and 34.5 g
  Body weight Day 0: 22.5 g and 21.5 g and 25 g
[2]; Step II 2000 mg kg^−1 oral
  Body weight Day 7: 29.5 g and 29 g and 30 g
  Body weight Day 14: 33 g and 32.5 g and 35 g
  Body weight Day 0: 24 g and 23.5 g
[3]
  DID (%) Forced swim test: 24.92%

## Cc1nn(-c2ccccc2)c(N2CCOCC2)c1/C=C/C(=O)c1ccc(-n2c3ccccc3c3ccccc32)cc1 [13b, (E)-1-(4-(9H-Carbazol-9-yl)phenyl)-3-(3-methyl-5-morpholino-1-phenyl-1H-pyrazol-4-yl)prop-2-en-1-one]
[1]
  DID (%) Tail suspension test: 11.30%
[2]; Step I 300 mg kg^−1 oral
  Body weight Day 7: 26.5 g and 29 g and 29.5 g
  Body weight Day 14: 32.5 g and 36 g and 34.5 g
  Body weight Day 0: 23.5 g and 24 g
[2]; Step II 2000 mg kg^−1 oral
  Body weight Day 7: 27.5 g and 30.5 g and 27 g
  Body weight Day 14: 32 g and 34.5 g
  Body weight Day 0: 23 g and 24.5 g and 21.5 g
[3]
  DID (%) Forced swim test: 23.47%

## Cc1nn(-c2ccccc2)c(-n2nnc3ccccc32)c1/C=C/C(=O)c1ccc(-n2c3ccccc3c3ccccc32)cc1 [13c, (E)-3-(5-(1H-Benzo[d][1,2,3]triazol-1-yl)-3-methyl-1-phenyl-1H-pyrazol-4-yl)-1-(4-(9H-carbazol-9-yl)phenyl)prop-2-en-1-one]
[1]
  DID (%) Tail suspension test: 34.67%
[2]; Step I 300 mg kg^−1 oral
  Body weight Day 7: 26.5 g
  Body weight Day 14: 31 g and 30 g
  Body weight Day 0: 22.5 g and 23.5 g and 21.5 g
[2]; Step II 2000 mg kg^−1 oral
  Body weight Day 7: 28 g and 28.5 g and 29.5 g
  Body weight Day 14: 33.5 g and 34.5 g
  Body weight Day 0: 22 g and 23.5 g
[3]
  DID (%) Forced swim test: 35.63%

## COc1c(/C=C/C(=O)c2ccc(-n3c4ccccc4c4ccccc43)cc2)c(C)nn1-c1ccccc1 [13d, (E)-1-(4-(9H-Carbazol-9-yl)phenyl)-3-(5-methoxy-3-methyl-1-phenyl-1H-pyrazol-4-yl)prop-2-en-1-one]
[1]
  DID (%) Tail suspension test: 8.55%

## Cc1nn(-c2ccccc2)c(N2CCCCC2)c1/C=C/C(=O)c1ccc(-n2ccc3ccccc32)cc1 [14a, (E)-1-(4-(1H-Indol-1-yl)phenyl)-3-(3-methyl-1-phenyl-5-(piperidin-1-yl)-1H-pyrazol-4-yl)prop-2-en-1-one]
[1]
  DID (%) Tail suspension test: 2.58%
[3]
  DID (%) Forced swim test: 16.61%

## Cc1nn(-c2ccccc2)c(N2CCOCC2)c1/C=C/C(=O)c1ccc(-n2ccc3ccccc32)cc1 [14b, (E)-1-(4-(1H-Indol-1-yl)phenyl)-3-(3-methyl-5-morpholino-1-phenyl-1H-pyrazol-4-yl)prop-2-en-1-one]
[1]
  DID (%) Tail suspension test: 1.92%
[3]
  DID (%) Forced swim test: 2.22%

## Cc1nn(-c2ccccc2)c(-n2nnc3ccccc32)c1/C=C/C(=O)c1ccc(-n2ccc3ccccc32)cc1 [14c, (E)-3-(5-(1H-Benzo[d][1,2,3]triazol-1-yl)-3-methyl-1-phenyl-1H-pyrazol-4-yl)-1-(4-(1H-indol-1-yl)phenyl)prop-2-en-1-one]
[1]
  DID (%) Tail suspension test: 9.60%
[3]
  DID (%) Forced swim test: 17.90%

## COc1c(/C=C/C(=O)c2ccc(-n3ccc4ccccc43)cc2)c(C)nn1-c1ccccc1 [14d, (E)-1-(4-(1H-Indol-1-yl)phenyl)-3-(5-methoxy-3-methyl-1-phenyl-1H-pyrazol-4-yl)prop-2-en-1-one]
[1]
  DID (%) Tail suspension test: 5.57%
[3]
  DID (%) Forced swim test: 13.62%

## Cc1nn(-c2ccccc2)c(N2CCCCC2)c1/C=C/C(=O)c1ccc(-n2cccc2)cc1 [15a, (E)-1-(4-(1H-Pyrrol-1-yl)phenyl)-3-(3-methyl-1-phenyl-5-(piperidin-1-yl)-1H-pyrazol-4-yl)prop-2-en-1-one]
[1]
  DID (%) Tail suspension test: 4.50%
[3]
  DID (%) Forced swim test: 6.55%

## Cc1nn(-c2ccccc2)c(N2CCOCC2)c1/C=C/C(=O)c1ccc(-n2cccc2)cc1 [15b, (E)-1-(4-(1H-Pyrrol-1-yl)phenyl)-3-(3-methyl-5-morpholino-1-phenyl-1H-pyrazol-4-yl)prop-2-en-1-one]
[1]
  DID (%) Tail suspension test: 5.74%
[3]
  DID (%) Forced swim test: 11.56%

## Cc1nn(-c2ccccc2)c(-n2nnc3ccccc32)c1/C=C/C(=O)c1ccc(-n2cccc2)cc1 [15c, (E)-3-(5-(1H-Benzo[d][1,2,3]triazol-1-yl)-3-methyl-1-phenyl-1H-pyrazol-4-yl)-1-(4-(1H-pyrrol-1-yl)phenyl)prop-2-en-1-one]
[1]
  DID (%) Tail suspension test: 14.60%
[3]
  DID (%) Forced swim test: 22.99%

## COc1c(/C=C/C(=O)c2ccc(-n3cccc3)cc2)c(C)nn1-c1ccccc1 [15d, (E)-1-(4-(1H-Pyrrol-1-yl)phenyl)-3-(5-methoxy-3-methyl-1-phenyl-1H-pyrazol-4-yl)prop-2-en-1-one]
[1]
  DID (%) Tail suspension test: 16.24%
[3]
  DID (%) Forced swim test: 22.53%

## CNCCC(Oc1ccc(C(F)(F)F)cc1)c1ccccc1 (stereo not shown) [Fluoxetine, reference compound]
[1]
  DID (%) Tail suspension test: 59.67%
[3]
  DID (%) Forced swim test: 56.17%
